Data on 23 molecules can be found in ChEMBL document CHEMBL1150378, “Synthesis and in vitro antiprotozoal activities of water-soluble, inexpensive 3,7-bis(dialkylamino)phenoxazin-5-ium derivatives” (J Med Chem, 2008).

In one assay the test system is Plasmodium falciparum. In words: Antiplasmodial activity against chloroquine and pyrimethamine-resistant Plasmodium falciparum K1. The class given is functional, organism-based. The gist of the method: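 Compounds were prepared as 10 mg/mL DMSO stocks, diluted in serum-free medium, then brought to test concentrations in complete medium without hypoxanthine. DMSO was at most 1% in the top-concentration wells. IC50 values come from two replicate experiments, with chloroquine as the reference standard. Rat L6 myoblast IC50 served for the selectivity index.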

The nature of assay [1]: Selectivity index, Ratio of IC50 for rat L6 cells to IC50 for Plasmodium falciparum K1. The class given is functional. The gist of the method:
(§1)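 Selectivity index is the L6 myoblast cytotoxicity IC50 divided by the IC50 against the respective parasite. Both IC50 values come from two replicate experiments, with compounds diluted from 10 mg/mL DMSO stocks and final DMSO at most 1%.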

The next assay concerns Trypanosoma cruzi. In words: Antitrypanosomal activity against Trypanosoma cruzi Tulahuen C2C4. Type of assay: functional, organism-based. In outline: (§2)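 Test compounds were made up as 10 mg/mL stocks in 100% DMSO, warmed or sonicated to dissolve, then diluted in serum-free medium and brought to working concentration in complete medium without hypoxanthine. DMSO was at most 1% in the top-concentration wells. IC50 was determined by previously described methods, with values from two replicate experiments. Reference drugs were chloroquine, melarsoprol, benznidazole, miltefosine and podophyllotoxin (L6).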

Assay [2] is described as follows: Selectivity index, Ratio of IC50 for rat L6 cells to IC50 for Trypanosoma cruzi Tulahuen C2C4. The class given is functional. The gist of the method:
as §1

Assay [3] has as its system Trypanosoma brucei rhodesiense. Kind of assay: Antitrypanosomal activity against Trypanosoma brucei rhodesiense STIB900. The class given is functional, organism-based. The gist of the method:
as §2

Assay [4] is described as follows: Selectivity index, Ratio of IC50 for rat L6 cells to IC50 for Trypanosoma brucei rhodesiense STIB900. Type of assay: functional. In outline: as §1
The subject of a further assay is Leishmania donovani. Kind of assay: Antileishmanial activity against Leishmania donovani MHOM-ET-67/L82 axenic amastigotes. Type of assay: functional, organism-based. In outline:
as §2

Assay [5] can be described thus: Selectivity index, Ratio of IC50 for rat L6 cells to IC50 for Leishmania donovani MHOM-ET-67/L82 axenic amastigotes. The class given is functional. In outline: as §1
Another assay deals with L6. In words: Cytotoxicity against rat L6 cells. The class given is cell-based. The gist of the method: as §2

The term IC50 denotes the concentration that gives 50% inhibition. The low end stands for higher potency, the high end for lower potency. As to `CCN(CC)c1ccc2nc3ccc(N(CC)CC)cc3[o+]c2c1.[Cl-]`, the IC50 is 3 nM in the assay on Plasmodium falciparum; 36 nM in the assay with Trypanosoma cruzi; 228 nM in assay [3]; 214 nM in the assay on Leishmania donovani; 6700 nM in the assay on L6. Besides, the “Ratio IC50” value in assay [1] is 2410; in [2], 185.4; in assay [4] it was 29.4; in assay [5], 31.3.

Take `CCN(CC)c1ccc2nc3ccc(N4CCOCC4)cc3[o+]c2c1.[Cl-]`: the IC50 in the assay with Plasmodium falciparum came to 29 nM; with Trypanosoma cruzi, 2940 nM; in [3] it was 4070 nM; in the assay on Leishmania donovani, 16300 nM; in the assay on L6, 40100 nM. Also, the “Ratio IC50” value was determined as 1363.6 in assay [1], 13.6 in assay [2], 9.9 in assay [4] and 2.5 in assay [5].

With `CCCN(CCC)c1ccc2nc3ccc(N4CCOCC4)cc3[o+]c2c1.[Cl-]`, the IC50 in the assay with Plasmodium falciparum is 5 nM; in the assay with Trypanosoma cruzi, 406 nM; in assay [3], 871 nM; with Leishmania donovani, 754 nM; in the assay with L6 it was 19300 nM. In addition, the “Ratio IC50” value is given as 3883 in assay [1], 47.6 in assay [2], 22.2 in assay [4] and 25.6 in assay [5].

As for `CN(C)c1ccc2nc3ccc(N4CCSCC4)cc3[o+]c2c1.[Cl-]`, the IC50 with Plasmodium falciparum worked out at 6 nM; with Trypanosoma cruzi, 608 nM; in [3] it was 5470 nM; with Leishmania donovani it was 14400 nM; in the assay with L6, 22200 nM. Moreover, the “Ratio IC50” value is recorded as 4022.5 in [1], 36.6 in assay [2], 4.1 in assay [4] and 1.5 in [5].

For `CCN(CC)c1ccc2nc3ccc(N4CCSCC4)cc3[o+]c2c1.[Cl-]`, the concentration for half-maximal inhibition (IC50) in the assay on Plasmodium falciparum amounted to 8 nM; with Trypanosoma cruzi it was 154 nM; in assay [3], 1610 nM; with Leishmania donovani it was 1000 nM; in the assay on L6 it was 21700 nM. Further, the “Ratio IC50” value in assay [1] was found to be 2822; in [2] it was 141.1; in [4], 13.5; in assay [5], 21.6.

As to `CCCN(CCC)c1ccc2nc3ccc(N4CCSCC4)cc3[o+]c2c1.[Cl-]`, the IC50 with Plasmodium falciparum stood at 7 nM; in the assay with Trypanosoma cruzi, 163 nM; in assay [3], 1510 nM; in the assay with Leishmania donovani, 1170 nM; in the assay with L6 it was 7010 nM. Also, the “Ratio IC50” value in [1] worked out at 976.7; in assay [2], 43.1; in [4] it was 4.6; in assay [5], 6.

As to `[Cl-].c1cc2nc3ccc(N4CCCCC4)cc3[o+]c2cc1N1CCCCC1`, the IC50 in the assay on Plasmodium falciparum was 5 nM; in the assay on Trypanosoma cruzi, 81 nM; in [3], 154 nM; with Leishmania donovani, 1140 nM; in the assay with L6 it was 5470 nM. The “Ratio IC50” value is listed as 1050 in assay [1], 67.7 in assay [2], 35.6 in assay [4] and 4.8 in [5].

For the molecule `CN(C)c1ccc2nc3ccc(N4CCCCC4)cc3[o+]c2c1.[Cl-]`, the IC50 in the assay on Plasmodium falciparum worked out at 3 nM; in the assay with Trypanosoma cruzi, 174 nM; in assay [3], 843 nM; with Leishmania donovani it was 1660 nM; in the assay with L6, 22500 nM. Moreover, the “Ratio IC50” value in assay [1] is listed as 7740; in assay [2], 129; in [4] it was 26.7; in assay [5], 13.6.

Take `CCN(CC)c1ccc2nc3ccc(N4CCCCC4)cc3[o+]c2c1.[Cl-]`: the IC50 in the assay with Plasmodium falciparum is 3 nM; with Trypanosoma cruzi it was 48 nM; in assay [3], 245 nM; in the assay with Leishmania donovani it was 1440 nM; in the assay on L6, 6430 nM. Further, the “Ratio IC50” value is reported as 2390 in assay [1], 132.8 in assay [2], 26.3 in assay [4] and 4.5 in [5].

For the molecule `CCCN(CCC)c1ccc2nc3ccc(N4CCCCC4)cc3[o+]c2c1.[Cl-]`, the IC50 in the assay with Plasmodium falciparum was determined as 8 nM; with Trypanosoma cruzi it was 23 nM; in [3], 238 nM; with Leishmania donovani, 98 nM; in the assay on L6, 790 nM. Besides, the “Ratio IC50” value came out at 105.3 in assay [1], 35.1 in assay [2], 3.3 in assay [4] and 8.1 in [5].

`CCCCN(CCCC)c1ccc2nc3ccc(N4CCCCC4)cc3[o+]c2c1.[Cl-]`: the IC50 in the assay on Plasmodium falciparum turned out to be 7 nM; with Trypanosoma cruzi it was 58 nM; in assay [3], 269 nM; in the assay with Leishmania donovani, 2 nM; in the assay with L6, 90 nM. Also, the “Ratio IC50” value in [1] is 12.3; in [2] it was 1.5; in [4] it was 0.3; in [5], 37.

Regarding `CCCCCCN(CCCCCC)c1ccc2nc3ccc(N4CCCCC4)cc3[o+]c2c1.[Cl-]`, the IC50 with Plasmodium falciparum was 4 nM; with Trypanosoma cruzi, 21 nM; in assay [3], 14 nM; in the assay on Leishmania donovani, 14 nM; with L6, 200 nM. Besides, the “Ratio IC50” value in [1] amounted to 48; in assay [2] it was 9.6; in [4], 13.7; in [5] it was 13.7.

As for `[Cl-].c1cc2nc3ccc(N4CCCC4)cc3[o+]c2cc1N1CCCC1`, the IC50 in the assay on Plasmodium falciparum is 3 nM; in the assay on Trypanosoma cruzi, 121 nM; in assay [3], 160 nM; in the assay on Leishmania donovani, 37 nM; with L6 it was 3930 nM. Further, the “Ratio IC50” value in assay [1] came out at 1400; in assay [2] it was 32.6; in assay [4], 24.6; in [5] it was 107.7.

Consider `CCCN(CCC)c1ccc2nc3ccc(N(CCC)CCC)cc3[o+]c2c1.[Cl-]`, for which the IC50 was determined as 2 nM in the assay on Plasmodium falciparum; 17 nM with Trypanosoma cruzi; 23 nM in assay [3]; 2 nM in the assay with Leishmania donovani; 400 nM in the assay with L6. The “Ratio IC50” value was 165 in assay [1], 23.6 in [2], 17.4 in [4] and 165 in assay [5].

`[Cl-].c1cc2nc3ccc(N4CCOCC4)cc3[o+]c2cc1N1CCOCC1`: the IC50 with Plasmodium falciparum stood at 431 nM; in the assay on Trypanosoma cruzi, 7090 nM; in assay [3], 8740 nM; in the assay with Leishmania donovani it was 5180 nM; with L6 it was 28600 nM. In addition, the “Ratio IC50” value in assay [1] was 66.5; in assay [2] it was 4; in assay [4], 3.3; in assay [5] it was 5.5.

`CCN(CC)c1ccc2nc3ccc(N4CCCC4)cc3[o+]c2c1.[Cl-]`: the IC50 in the assay on Plasmodium falciparum was 6 nM; in the assay with Trypanosoma cruzi it was 56 nM; in assay [3], 168 nM; with Leishmania donovani, 654 nM; with L6, 7770 nM. Further, the “Ratio IC50” value in [1] amounted to 1390; in [2], 139; in assay [4] it was 46.3; in assay [5], 11.9.

On to `CCCN(CCC)c1ccc2nc3ccc(N4CCCC4)cc3[o+]c2c1.[Cl-]`, for which the IC50 in the assay on Plasmodium falciparum is 3 nM; with Trypanosoma cruzi it was 36 nM; in assay [3], 16 nM; in the assay on Leishmania donovani it was 16 nM; in the assay with L6, 920 nM. The “Ratio IC50” value is 355 in [1], 25.4 in assay [2], 59.2 in [4] and 59.2 in assay [5].

With `CN(C)c1ccc2nc3ccc(N4CCCC4)cc3[o+]c2c1.[Cl-]`, the IC50 in the assay on Plasmodium falciparum amounted to 6 nM; in the assay with Trypanosoma cruzi it was 258 nM; in assay [3], 91 nM; with Leishmania donovani, 1710 nM; in the assay with L6 it was 13100 nM. In addition, the “Ratio IC50” value stood at 2166.5 in [1], 51 in assay [2], 144.4 in assay [4] and 7.7 in assay [5].

For `CN(C)c1ccc2nc3ccc(N4CCOCC4)cc3[o+]c2c1.[Cl-]`, the IC50 with Plasmodium falciparum was 23 nM; with Trypanosoma cruzi, 5060 nM; in [3], 2590 nM; with Leishmania donovani it was 1060 nM; with L6, 49800 nM. Further, the “Ratio IC50” value came to 2153.9 in assay [1], 9.8 in [2], 19.2 in assay [4] and 47.2 in assay [5].

Turning to `CCCCCN(CCCCC)c1ccc2nc3ccc(N4CCCCC4)cc3[o+]c2c1.[Cl-]`, the IC50 with Plasmodium falciparum amounted to 2 nM; in the assay on Trypanosoma cruzi, 15 nM; in [3], 22 nM; in the assay with Leishmania donovani, 2 nM; with L6, 140 nM. In addition, the “Ratio IC50” value amounted to 63 in assay [1], 9 in assay [2], 6.3 in [4] and 63 in [5].

For `O=C(Cn1ccnc1[N+](=O)[O-])NCc1ccccc1` [BENZNIDAZOLE], the midpoint of inhibition in the assay on Trypanosoma cruzi, the IC50, lay at 866 nM.

Molecule `CCCCCCCCCCCCCCCCOP(=O)([O-])OCC[N+](C)(C)C` [MILTEFOSINE] registered an IC50 in the assay on Leishmania donovani of 280 nM.

`COc1cc([C@@H]2c3cc4c(cc3[C@H](O)[C@H]3COC(=O)[C@H]23)OCO4)cc(OC)c1OC` [PODOFILOX]: the IC50 in the assay with L6 is 20 nM.
